In the library only some 3.3% were active in any assay of this set; here they are far more common.
AHR act = AHR activators, primary screen, cell-based, luminescence, luciferase reporter, human; Aryl hydrocarbon receptor (Homo sapiens), P35869; AHR-responsive luciferase reporter cells; activation, % at 5 µM; hit rate 2.5% among 320,000; in the data active = activation above about 47%;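 also: 0% = vehicle wells and 100% = reference agonist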
Target sequence (P35869 whole entry, looked up): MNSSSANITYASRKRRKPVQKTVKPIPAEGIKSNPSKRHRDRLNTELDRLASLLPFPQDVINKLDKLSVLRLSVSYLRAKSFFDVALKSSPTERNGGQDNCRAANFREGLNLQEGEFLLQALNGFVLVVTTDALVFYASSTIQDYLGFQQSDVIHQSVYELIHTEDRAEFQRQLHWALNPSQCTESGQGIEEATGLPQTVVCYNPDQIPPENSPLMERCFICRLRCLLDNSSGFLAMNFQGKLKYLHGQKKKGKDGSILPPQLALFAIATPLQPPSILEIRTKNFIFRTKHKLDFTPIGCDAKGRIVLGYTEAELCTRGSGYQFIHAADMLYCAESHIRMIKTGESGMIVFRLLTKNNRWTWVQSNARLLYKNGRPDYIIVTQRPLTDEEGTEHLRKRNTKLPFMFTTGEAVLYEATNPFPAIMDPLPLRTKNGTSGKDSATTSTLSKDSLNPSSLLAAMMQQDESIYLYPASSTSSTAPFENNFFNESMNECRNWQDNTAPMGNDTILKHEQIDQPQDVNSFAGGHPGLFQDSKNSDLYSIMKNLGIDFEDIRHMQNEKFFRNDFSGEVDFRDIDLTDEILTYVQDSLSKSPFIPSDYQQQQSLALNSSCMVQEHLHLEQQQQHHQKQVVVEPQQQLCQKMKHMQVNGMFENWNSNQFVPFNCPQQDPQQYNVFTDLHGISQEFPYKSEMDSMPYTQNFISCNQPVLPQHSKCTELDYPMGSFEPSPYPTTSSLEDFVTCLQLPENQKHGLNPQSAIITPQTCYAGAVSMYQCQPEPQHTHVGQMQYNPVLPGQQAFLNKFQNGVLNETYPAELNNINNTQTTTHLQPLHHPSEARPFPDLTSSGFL
FXN GAA850 act = FXN promoter activators, primary screen, cell-based, luciferase luminescence, HEK293 lucGAA850; HEK293 lucGAA850 FXN promoter luciferase reporter, 24 h; percent of 10 µM SAHA response; activation, % at 6 µM; hit rate 0.56% among 360,000;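 active = activation above the average of all compounds screened plus 3 SD, cutoff fixed separately per campaign, cut at about 7.5% in these data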;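 also: 0% = DMSO wells and 100% = 10 µM SAHA wells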
STAT3 act = IL-6 driven STAT3 reporter potentiators, primary screen, U3A cells, luciferase, luminescence, MLSCN library; activation (% of control), % at 5.6 µM; AID 871, 2007; hit rate 0.91% among 190,000; IL-6 STAT3-luciferase reporter; 100% = signal with IL-6 EC80 alone;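 active = activation above the screen-wide mean of compound activation plus 3 SD, cut at about 130% in these data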;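 also: 0% = background luminescence of wells with medium and substrate only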
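Test system: Human STAT1-deficient U3A cells with stable STAT3-luciferase reporter | Also added: Interleukin-6, 33 ng/mL | Timing: Compound pre-incubation 1 h before IL-6, then 6 h stimulation at 37 °C | Technique: Luciferase reporter luminescence | Read-out: Percent of IL-6-only median luminescence | Benchmarks: IL-6-only wells as 100% reference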
ABCB6 inh 2 = ABCB6 transporter inhibitors, primary screen, K562-ABCB6 cells, flow cytometry, MLPCN library; K562-ABCB6 porphyrin accumulation, 1 h; stronger effect = lower value; AID 602162, 2011; fluorescence ratio to DMSO, % at 10 µM; ATP-binding cassette sub-family B member 6 (Homo sapiens), Q9NP58; hit rate 0.19% among 360,000;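 active = fluorescence ratio to DMSO below 75%, the collection mean minus 3 SD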;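 also: signal is porphyrin accumulated inside mitochondria; 100% equals median channel fluorescence of DMSO control wells; lower ratio means ABCB6 inhibition with less porphyrin fluorescence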
* marks the source's active call; other numbers are inactive results; i = inactive; · = not tested or not shown.

SMILES | AHR act | FXN GAA850 act | STAT3 act | ABCB6 inh 2
Cc1ccc(NCC(=O)N=Nc2c(O)[nH]c3ccc([N+](=O)[O-])cc23)cc1 | 125* | · | · | ·
O=C1/C(=C/c2ccc(O)c(O)c2)SC(=S)N1Nc1ccccc1 | · | 7.8* | 116 | 183
O=C(Nc1ccc(C(=O)OC[C@@H]2CCCN3CCCC[C@H]23)cc1)c1cccc(Br)c1 | -3 | 2 | 104 | 103
CCCCOc1ccc(C(=O)NCC(=O)NCC(c2cccs2)N2CCOCC2)cc1 (stereo not given) | 1 | -1 | · | 98
COc1ccc(Cl)cc1NC(=O)CN(C)C(=O)Cc1n[nH]c(=O)c2ccccc12 | 3 | 1 | · | 96
COc1cccc2c(=O)c3c([nH]c12)OC(C)(C)C3 | 0 | 0 | · | 98
O=C(NCC(F)(F)F)Nc1ncccn1 | -2 | 0 | 104 | 90
CCCC1=[N+](CC)CCn2c(C)ccc21 | -1 | -3 | 92 | 94
COc1cccc(-n2c(SCC(=O)N3CCCC3)nc3c([nH]c4ccccc43)c2=O)c1 | · | · | 142* | ·
O=C(Nc1nccs1)c1ccc(N2CCOCC2)c([N+](=O)[O-])c1 | 41 | 5 | · | 104
CCN(CC)c1ccc2c(Cl)c(Br)c(=O)oc2c1 | 53* | -4 | 116 | i
Cn1c(=O)c(C(=O)NNC(=O)c2ccccc2F)c(O)c2ccccc21 | 66* | 2 | · | 105
COc1ccc(C)cc1NC(=O)Nc1ccc2c(c1)CCC2 | 77* | 0 | · | 106
COc1ccccc1Cn1nnc2c(=O)[nH]c(C3CCN(C(=O)c4ccc(F)cc4)CC3)nc21 | 1 | -1 | 101 | 98
COc1ccc([N+](=O)[O-])cc1NC(=O)c1ccc(Br)s1 | 52* | 2 | 126 | 94
C/C(=N\O)c1noc(C)c1C(=O)Nc1nccs1 | 50* | 1 | · | 102
CCNc1nc(NCC)n2c(SCC(=O)Nc3ccc(CC)cc3)nnc2n1 | 50* | 1 | · | 96
CC(Sc1nnc(-c2cccnc2)o1)C(=O)NC1CCCC1 (stereo not given) | 1 | -1 | · | 100
CCOP(=O)(OCC)/C(=C/N1CCCCC1)NC(=O)c1ccccc1 | 64* | -1 | 102 | 97
Cc1[nH]nc2c1C(c1ccc(-c3ccc(Cl)cc3)o1)C(C#N)=C(N)O2 (stereo not given) | 44 | 5 | 101 | 97
Cc1ccc(C(=O)c2oc3nc(C)cc(C)c3c2N)cc1 | 95* | 2 | 96 | 101
CCc1ccccc1N(C(=O)c1snc(C(N)=O)c1N)C(C(=O)NCC1CCCO1)c1ccc(C)o1 (stereo not given) | 79* | -1 | · | 95
COc1ccc2[nH]cc(CCNC(=O)c3ccc4ccccc4n3)c2c1 | 71* | 1 | · | 96
Cc1ccc(CNC(=O)c2ccc3c(=O)n4c(-c5ccc(C)cc5)csc4nc3c2)cc1 | 3 | 0 | · | 87
COc1ccc(CC(N)c2csc(NC(=O)Nc3ccccc3C(C)C)n2)cc1 (stereo not given) | · | 0 | · | 97
SMILES | AHR act | FXN GAA850 act | STAT3 act | ABCB6 inh 2
COC(=O)[C@H](Cc1ccccc1)NC(=O)/C=C/[C@H]1O[C@@H](n2ccc(=O)[nH]c2=O)[C@H](O)[C@@H]1O | · | · | · | 96
CC(C)c1ccc(NC(=O)Nc2cc3sccc3n2C)cc1 | 48* | 1 | 119 | 113
CCn1cc(Cl)c(C(=O)Nc2ccccc2C(N)=O)n1 | 54* | 2 | 102 | 96
O=C(Nc1ccc(Cl)cn1)c1cccc2c(Br)cccc12 | 74* | -1 | · | 99
Cc1cccc(C)c1OCCNC(=O)CCC(=O)c1ccccc1 | 7 | 0 | 103 | 99
O=C(C#Cc1ccccc1)c1ccccc1 | · | 9.3* | · | 104
CN(C)C(=C(C#N)C#N)N1CCN(c2ccc(Cl)c(Cl)c2)CC1 | 62* | 2 | 85 | 99
O=C(NCc1ccc(F)cc1)C(=O)NCC1OCCN1S(=O)(=O)c1cc(F)ccc1F (stereo not given) | · | 1 | · | 97
Oc1nc(Nc2ccc(Cl)cc2Cl)sc1/C=C1\C=Nc2ccccc21 | 24 | 3 | 108 | 115
COc1ccc(N/C=C2/Sc3ccccc3NC2=O)cc1 | 55* | 3 | 110 | 90
